# Laboratory results from publication PMC7615481 (The Journal of biological chemistry, 2023).
# Entries after “also recorded” stand apart in the source; their conditions may differ. Positions of bridges follow the written chain, without caps; N, C: chain ends. Residues, ends and D or L forms follow the SMILES beside them.
# Legend:
# mouse GC-C [1] = target: T1, mouse GC-C (Mus musculus, UniProt Q3UWA6); test: In vitro GC assay, MnGTP as substrate, mGC-C; assay type: biochemical; settings: 1 mM MnATP, 1 mM MnGTP; Fig. 4B
# T1 sequence (Q3UWA6 20-1072): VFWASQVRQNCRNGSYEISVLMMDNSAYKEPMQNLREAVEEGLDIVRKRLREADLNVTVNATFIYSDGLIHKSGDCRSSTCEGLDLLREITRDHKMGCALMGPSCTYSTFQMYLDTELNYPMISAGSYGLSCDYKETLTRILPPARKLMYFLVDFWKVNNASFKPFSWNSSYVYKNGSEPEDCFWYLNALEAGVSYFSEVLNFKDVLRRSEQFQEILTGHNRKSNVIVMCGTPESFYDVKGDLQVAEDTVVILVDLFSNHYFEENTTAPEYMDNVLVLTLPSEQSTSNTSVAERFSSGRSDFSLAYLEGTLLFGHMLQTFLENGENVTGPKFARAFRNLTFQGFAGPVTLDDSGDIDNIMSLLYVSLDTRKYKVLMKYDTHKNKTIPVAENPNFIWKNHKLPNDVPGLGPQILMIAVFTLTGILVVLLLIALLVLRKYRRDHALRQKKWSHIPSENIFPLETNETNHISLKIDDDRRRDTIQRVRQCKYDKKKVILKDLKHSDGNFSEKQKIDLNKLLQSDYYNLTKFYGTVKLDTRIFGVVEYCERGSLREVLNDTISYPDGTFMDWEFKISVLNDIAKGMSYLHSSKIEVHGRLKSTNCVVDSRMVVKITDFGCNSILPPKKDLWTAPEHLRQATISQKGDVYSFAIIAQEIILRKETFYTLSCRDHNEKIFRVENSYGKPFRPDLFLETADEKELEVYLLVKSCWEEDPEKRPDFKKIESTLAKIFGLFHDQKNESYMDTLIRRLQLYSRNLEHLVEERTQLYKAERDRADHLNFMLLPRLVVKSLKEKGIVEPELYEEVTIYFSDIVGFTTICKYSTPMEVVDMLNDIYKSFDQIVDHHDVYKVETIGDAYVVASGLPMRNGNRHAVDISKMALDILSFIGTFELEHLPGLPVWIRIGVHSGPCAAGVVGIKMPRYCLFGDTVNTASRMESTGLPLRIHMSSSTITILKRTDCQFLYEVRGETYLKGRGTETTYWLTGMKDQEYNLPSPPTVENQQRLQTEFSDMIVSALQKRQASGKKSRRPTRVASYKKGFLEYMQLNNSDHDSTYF
# GC-CK516A [2] = settings: Mg2+; ref [25]; cited from earlier work
# [3] = tested on: chimeric receptor harboring the mouse KHD; assay type: biochemical; settings: 0.1% Lubrol-PX, MgGTP
# GC-CK516A [4] = settings: ref [25]; cited from earlier work
# mouse GC-C [5] = target: T1, mouse GC-C; test: In vitro GC assay, MgGTP as substrate, with or without Lubrol, mGC-C; assay type: biochemical; settings: 1 mM MgGTP, Fig. 4A
# GC-C = settings: in vitro; ref [38]; cited from earlier work
# hmCYC chimeric GC-C [6] = test: In vitro GC assay, MgGTP as substrate, Lubrol-stimulated, hmCYC; assay type: biochemical; settings: 1 mM MgATP, 1 mM MgGTP, 0.1% Lubrol-PX; Fig. 4A
# mhCYC chimeric GC-C = test: In vitro GC assay, MgGTP as substrate, Lubrol-stimulated, mhCYC; assay type: biochemical; settings: 1 mM MgATP, 1 mM MgGTP, 0.1% Lubrol-PX; Fig. 4A
# hGC-C = settings: Mg2+ as metal ion cofactor, ref [25]; cited from earlier work
# human GC-C [7] = target: T2, human GC-C (Homo sapiens, UniProt P25092); settings: Mn2+ as metal ion; ref [25]; cited from earlier work
# T2 sequence (P25092 24-1073): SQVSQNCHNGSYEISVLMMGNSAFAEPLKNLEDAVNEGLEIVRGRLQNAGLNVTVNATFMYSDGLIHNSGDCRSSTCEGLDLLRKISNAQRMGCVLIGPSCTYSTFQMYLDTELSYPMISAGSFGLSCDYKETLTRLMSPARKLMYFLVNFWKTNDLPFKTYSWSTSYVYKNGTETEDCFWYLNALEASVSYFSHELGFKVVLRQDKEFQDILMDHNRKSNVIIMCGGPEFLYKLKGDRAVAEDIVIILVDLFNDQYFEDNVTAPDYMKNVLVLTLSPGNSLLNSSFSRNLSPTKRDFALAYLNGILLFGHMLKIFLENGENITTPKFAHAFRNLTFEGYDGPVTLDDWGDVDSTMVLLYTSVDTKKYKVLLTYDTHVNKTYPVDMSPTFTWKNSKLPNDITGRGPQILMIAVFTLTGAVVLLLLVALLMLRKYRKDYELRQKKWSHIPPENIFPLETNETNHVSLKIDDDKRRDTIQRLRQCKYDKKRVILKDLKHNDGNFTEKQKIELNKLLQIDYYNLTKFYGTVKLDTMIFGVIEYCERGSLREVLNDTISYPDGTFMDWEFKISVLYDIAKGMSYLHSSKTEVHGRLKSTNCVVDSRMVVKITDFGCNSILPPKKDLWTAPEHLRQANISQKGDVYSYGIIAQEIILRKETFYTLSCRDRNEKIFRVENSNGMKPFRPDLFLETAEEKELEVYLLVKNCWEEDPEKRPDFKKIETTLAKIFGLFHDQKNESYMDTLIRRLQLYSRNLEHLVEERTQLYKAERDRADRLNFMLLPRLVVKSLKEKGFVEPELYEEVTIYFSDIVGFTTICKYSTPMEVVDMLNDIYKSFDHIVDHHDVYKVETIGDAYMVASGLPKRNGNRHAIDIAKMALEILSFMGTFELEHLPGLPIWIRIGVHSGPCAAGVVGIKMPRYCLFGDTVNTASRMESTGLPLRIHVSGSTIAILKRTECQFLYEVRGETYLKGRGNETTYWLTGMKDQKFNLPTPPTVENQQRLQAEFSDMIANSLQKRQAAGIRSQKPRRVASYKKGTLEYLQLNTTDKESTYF
# human GC-C [8] = target: T2, human GC-C; test: In vitro GC assay, MnGTP as substrate, hGC-C; assay type: biochemical; settings: 1 mM MnATP, 1 mM MnGTP; Fig. 4B
# hmCYC chimeric GC-C [9] = test: In vitro GC assay, MnGTP as substrate, hmCYC; assay type: biochemical; settings: 1 mM MnATP, 1 mM MnGTP; Fig. 4B
# mouse GC-C variant 2 [10] = test: Ligand-stimulated cGMP production in HEK293E cells, mouse GC-C variant 2; assay type: cell-based; settings: 10^−6 M ST, RIA, Fig. 1D
# Procedure, shortened: (§1)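 HEK293E cells expressing the mouse GC-C variant were preincubated for 30 min at 37 °C in a humidified CO₂ incubator in DMEM-HG with serum, antibiotics and 500 μM IBMX. They were then exposed to medium alone or 10⁻⁶ M ST for 30 min. Monolayers were lysed in 0.1 N HCl, and cGMP was measured by RIA and normalized to cell-surface receptor amount. Representative of three independent experiments.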
# WT or GCD chimeric GC-C = assay type: binding; settings: monolayers of HEK293E; Fig. 3E
# mouse GC-C variant 1 = test: Ligand-stimulated cGMP production in HEK293E cells, mouse GC-C variant 1; assay type: cell-based; settings: 10^−6 M ST, RIA, Fig. 1D
# Procedure, shortened: as §1
# human GC-C [11] = target: T2, human GC-C; settings: ref [21]; cited from earlier work
# mouse GC-C [12] = target: T1, mouse GC-C; assay type: cell-based
# [13] = tested on: mhICD chimeric GC-C receptor; assay type: binding; settings: words; Fig. 2H lower panel
# mice lacking GC-C = settings: ref [12]; cited from earlier work
# mice = settings: mouse, in vivo; cited from earlier work
# hmCYC chimeric GC-C [14] = assay type: cell-based
# mouse GC-C variant 2 [15] = test: Radiolabeled ST binding to monolayers, mouse GC-C variant 2; settings: monolayer HEK293E, Fig. 1E, three experiments
compound,measurement,setting,value
Nc1ncnc2c1ncn2[C@@H]1O[C@H](COP(=O)(O)OP(=O)(O)OP(=O)(O)O)[C@@H](O)[C@H]1O [ATP],"ATP-mediated inhibition of GC activity with MnGTP, mGC-C",mouse GC-C [1],remained; also recorded: displayed ATP-mediated inhibition of MnGTP-mediated activity
same,"ATP inhibition of Lubrol-stimulated GC activity, GC-CK516A",GC-CK516A [2],inhibition is lost
same,"ATP inhibition of detergent-mediated activity, chimeric receptor harboring the mouse KHD",[3],no inhibition of detergent-mediated activity by ATP
same,"ATP inhibition of GC activity with Mn2+, GC-CK516A",GC-CK516A [4],inhibition is also seen
same,"ATP-mediated inhibition of Lubrol-stimulated GC activity, mGC-C","mouse GC-C [5]; 1 mM MgATP, 0.1% Lubrol-PX",lost and no allosteric inhibition of guanylyl cyclase activity and no inhibition of detergent-mediated activity by ATP
same,ATP inhibition of MnGTP-mediated and detergent-mediated GC activity,GC-C,inhibit in vitro MnGTP-mediated and detergent-mediated GC activity
same,"ATP-mediated inhibition of Lubrol-stimulated GC activity, hmCYC",hmCYC chimeric GC-C [6],retained
same,"ATP-mediated inhibition of Lubrol-stimulated GC activity, mhCYC",mhCYC chimeric GC-C,lost
same,ATP inhibition of Lubrol-stimulated GC activity,hGC-C,inhibits Lubrol-stimulated GC activity
same,ATP inhibition of GC activity with Mn2+,human GC-C [7],inhibits GC activity when Mn^2+ is the metal ion used in assays
same,"ATP-mediated inhibition of GC activity with MnGTP, hGC-C",human GC-C [8],remained
same,"ATP-mediated inhibition of MnGTP-mediated activity, hmCYC",hmCYC chimeric GC-C [9],displayed ATP-mediated inhibition of MnGTP-mediated activity
"CC(C)C[C@@H]1NC(=O)[C@H](CCC(=O)O)NC(=O)[C@@H]2CSSC[C@@H]3NC(=O)[C@H](C)NC(=O)[C@@H]4CCCN4C(=O)[C@H](CC(N)=O)NC(=O)[C@H](CSSC[C@H](NC(=O)[C@H](Cc4ccc(O)cc4)NC(=O)[C@H](CC(N)=O)NC(=O)[C@H](CO)NC(=O)[C@H](CO)NC(=O)[C@@H](N)CC(N)=O)C(=O)N2)NC(=O)[C@H](CSSC[C@@H](C(=O)N[C@@H](Cc2ccc(O)cc2)C(=O)O)NC(=O)CNC(=O)[C@H]([C@@H](C)O)NC3=O)NC1=O [ST] (H-NSSNYCCELCCNPACTGCY-OH; disulfide 6-11, 7-15, 10-18; N-terminus and C-terminus assumed)","cGMP levels on ST treatment, variant 2",mouse GC-C variant 2 [10],remained unchanged
same,binding to ST of GCD chimeric receptors,WT or GCD chimeric GC-C,determined by the ECD
same,"cGMP levels on ST treatment, variant 1",mouse GC-C variant 1,significant increase in cGMP levels
same,affinity of plasma membrane- and endoplasmic reticulum–associated hGC-C for ST,human GC-C [11],comparable affinities
same,"accumulation of cGMP at saturating ST, mGC-C",mouse GC-C [12],much reduced in comparison with cells expressing hGC-C
same,"intracellular cGMP accumulation, mGC-C lower than hGC-C",mouse GC-C [12],~ 10 fold
same,affinity to the ST peptide of the mhICD chimera,[13],reduced affinity to the ST peptide
same,ST-induced fluid accumulation in mice lacking GC-C,mice lacking GC-C,resistant to ST-induced fluid accumulation
same,accumulation of fluid in the gut of mice on ST treatment,mice,leads to the accumulation of fluid in the gut
same,"cGMP accumulation, hmCYC versus hGC-C",hmCYC chimeric GC-C [14],log order reduction in cGMP accumulation when compared to hGC-C
same,ligand binding ability of variant 2,mouse GC-C variant 2 [15],marked reduction in the ligand binding ability
MgGTP,GC activity of mGC-C in the presence of MgGTP,"mouse GC-C [5]; 4 mM free MgCl2, 37 °C 10 min, words",lower than that of hGC-C
